Results gathered from unrelated publications.
Each line is one published result; the experiments were not run side by side.
Target: Discoidin domain-containing receptor 2 (DDR2, Homo sapiens, UniProt Q16832)
Residues used in one study (Q16832 22-855): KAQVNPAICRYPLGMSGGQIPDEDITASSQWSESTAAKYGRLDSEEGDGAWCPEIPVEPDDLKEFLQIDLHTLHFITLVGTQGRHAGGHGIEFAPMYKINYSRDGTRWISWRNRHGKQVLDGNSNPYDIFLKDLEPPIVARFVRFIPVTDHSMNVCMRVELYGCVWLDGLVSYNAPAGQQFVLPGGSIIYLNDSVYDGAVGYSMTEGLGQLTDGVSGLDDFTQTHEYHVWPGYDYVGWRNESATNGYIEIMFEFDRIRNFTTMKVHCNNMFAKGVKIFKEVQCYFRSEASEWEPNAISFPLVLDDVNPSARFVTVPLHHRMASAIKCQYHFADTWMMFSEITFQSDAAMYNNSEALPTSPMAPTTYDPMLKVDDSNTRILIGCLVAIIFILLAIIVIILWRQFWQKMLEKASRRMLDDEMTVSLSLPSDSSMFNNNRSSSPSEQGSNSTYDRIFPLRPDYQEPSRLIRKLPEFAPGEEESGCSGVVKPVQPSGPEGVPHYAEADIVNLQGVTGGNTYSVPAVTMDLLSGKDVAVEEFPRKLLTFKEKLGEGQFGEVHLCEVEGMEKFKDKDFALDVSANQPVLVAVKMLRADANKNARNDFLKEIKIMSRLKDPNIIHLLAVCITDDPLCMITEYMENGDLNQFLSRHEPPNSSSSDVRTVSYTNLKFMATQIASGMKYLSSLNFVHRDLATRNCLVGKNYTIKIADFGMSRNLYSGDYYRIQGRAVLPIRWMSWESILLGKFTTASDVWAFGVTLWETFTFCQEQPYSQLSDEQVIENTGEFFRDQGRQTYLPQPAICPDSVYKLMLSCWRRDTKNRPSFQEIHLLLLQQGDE

For `O=C(NCCCN1CCOCC1)c1ccc(Nc2ncc(Cl)c(-c3ccc(Cl)s3)n2)cc1`, the remaining binding was 61% (binding, competition with immobilised ligand; 1 µM).
The remaining binding of `O=C(Nc1c[nH]nc1C(=O)NC1CCNCC1)c1cc(F)cc(F)c1` is reported as 94% (binding, competition with immobilised ligand; 1 µM).
`Cc1cnn2ncc(-c3ccnc(N(C)C)n3)c2c1` has a remaining binding of 69% (binding; 1 µM).
With `CNC(=O)[C@@H]1CC[C@@H](n2c(-c3ccc4cnccc4c3)nc3ccc(C(=O)NCc4cccc(C(N)=O)c4)cc32)C1` the remaining binding was 93% (binding, competition with immobilised ligand; 1 µM).
`O=C(c1ccc(Nc2nccc(-c3cc4ccccc4s3)n2)cc1)N1CCC(N2CCCC2)CC1` gave a remaining binding of 20% (binding, competition with immobilised ligand; 1 µM).
`CN(C)c1nccc(-c2cnn3ncccc23)n1` has a remaining binding of 100% (binding; 1 µM).
With `CS(=O)(=O)NCC[C@H](NC(=O)c1cncc2c1cnn2-c1ccc(F)cc1)c1ccnc(S(C)(=O)=O)c1` the remaining binding was 100% (cell-free assay, competition with immobilised ligand; 1 µM).
With `F[C@@H]1CCN(c2nccc(-c3cnn4ncccc34)n2)C1` the remaining binding was 91% (binding; 1 µM).
The remaining binding of `CCCOc1ccc([C@H]2[C@H](C(=O)O)[C@@H](c3ccc4c(c3)OCO4)CN2CC(=O)Nc2c(CC)cccc2CC)cc1` is reported as 71% (cell-free assay, competition with immobilised ligand; 1 µM).
For `CC1CCCN1c1nccc(-c2cnn3ncccc23)n1` (centres unmarked), the remaining binding was 100% (binding; 1 µM).
The remaining binding of `CC(=O)C1=C(C)N(c2cccc(C(F)(F)F)c2)C(=O)N[C@@H]1c1ccc(C#N)nc1` is reported as 87.6% (cell-free assay, competition with immobilised ligand; 1 µM).
`c1cncc(-c2cccc(Nc3nccc(NC4CCCCC4)n3)c2)c1` has a remaining binding of 86% (binding, competition with immobilised ligand; 10 µM).
For `Nc1ncc2c(n1)-c1c([nH]c3ccc(C#CC4CC4)cc13)CCCC2`, the remaining binding was 80% (binding, competition with immobilised ligand; 1 µM).
`COc1cnc(Nc2cccc(S(N)(=O)=O)c2)nc1N1CCN(c2ccccc2)C(=O)C1` gave a remaining binding of 100% (binding, competition with immobilised ligand; 1 µM).
For `CC(C)(O)c1cncc(-c2nc3ccc(F)cc3n2C2CC2)c1`, the remaining binding was 100% (cell-free assay, competition with immobilised ligand; 1 µM).
For `FC(F)(F)Oc1cccc(-c2cnc3ccc(-c4ccncc4)nn23)c1`, the remaining binding was 55% (cell-free assay, competition with immobilised ligand; 5 µM).
With `O=C(Nc1cccnn1)N1CCC(=Cc2cccc(Oc3ccc(C(F)(F)F)cn3)c2)CC1` the remaining binding was 100% (cell-free assay, competition with immobilised ligand; 1 µM).
For `Cc1cnc(Nc2ccc(C(=O)N3CCC(N4CCCC4)CC3)cc2)nc1-c1cc2ccccc2s1`, the remaining binding was 8% (binding, competition with immobilised ligand; 1 µM).
For `CN(CCCC(F)(F)F)c1nccc(-c2cnn3ncccc23)n1`, the remaining binding was 96% (binding; 1 µM).
`Cn1nc(C(F)(F)F)cc1-c1cnc(N2CCc3cc(S(=O)(=O)Nc4c(F)cc(Cl)cc4F)cc(N4CCCC4=O)c32)nc1` gave a remaining binding of 80% (cell-free assay, competition with immobilised ligand; 1 µM).
